Measured values published in ChEMBL document CHEMBL1127554, “Design, synthesis, and study of 9-substituted ellipticine and 2-methylellipticinium analogues as potential CNS-selective antitumor agents” (1994).

Experiments:
Tumor Cell line [1] = assay: LC50 was given In vitro as -50% percent growth (PG), measured as concentration of compound required to inhibit disease oriented human tumor cell line panels; assay type: functional; settings: read-out: LC50 (the source's name)
Procedure, shortened: (§1)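 Human tumor cell line panel tested in vitro. Percent growth (PG) plotted against log drug concentration to give dose-response curves. LC50 is the concentration where PG equals -50%; GI50 and TGI are taken at +50% and 0%. Values are means across the full panel, with values beyond the tested limits (> or <) included in the mean.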

Tumor Cell line [2] = assay: TGI was measured In vitro as the ratio of the mean activity for all non-CNS tumor cell lines over the mean activity of the CNS tumor subpanel (eight cell lines); assay type: functional, Homo sapiens
Procedure, shortened: (§2)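 Ratio of the mean activity (μM) over all non-CNS tumour cell lines (ca. 40-50 lines) to the mean activity (μM) of the CNS subpanel (eight lines). Activity was taken from PG vs log concentration curves: GI50 at PG +50%, TGI at PG 0%.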

Tumor Cell line [3] = assay: GI50 was given In vitro as +50% percent growth (PG), measured as concentration of compound required to inhibit disease oriented human tumor cell line panels; Value ranges from 0.22-52.48; assay type: functional
Procedure, shortened: (§3)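 Human tumour cell line panel; percent growth plotted against log drug concentration to give dose-response curves. GI50 is the concentration giving PG +50%, and TGI the concentration giving PG 0%. Values are mean inhibitory concentrations over the entire panel. PG values at either limit (> or <) are included in the mean.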

Tumor Cell line [4] = assay: GI50 was measured In vitro as the ratio of the mean activity for all non-CNS tumor cell lines over the mean activity of the CNS tumor subpanel (eight cell lines); assay type: functional, Homo sapiens; procedure, shortened: as §2
[5] = GI50 was measured in vitro as the ratio of the mean activity for all non-CNS tumor cell lines over the mean activity of the CNS tumor subpanel (eight cell lines); assay type: functional; procedure, shortened: as §2
Tumor Cell line [6] = assay: TGI was given in vitro as 0% percent growth (PG), measured as concentration of compound required to inhibit disease oriented human tumor cell line panels; Value ranges from 2.75-41.69; assay type: functional; procedure, shortened: as §3
[7] = LC50 was measured in vitro as the ratio of the mean activity for all non-CNS tumor cell lines over the mean activity of the CNS tumor subpanel (eight cell lines); assay type: functional
Procedure, shortened: (§4)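 Same PG dose-response panel. LC50 (μM) is averaged separately over the non-CNS lines (ca. 40-50 lines) and the CNS subpanel (eight lines). The ratio is the non-CNS mean divided by the CNS mean.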

Tumor Cell line [8] = assay: LC50 was given in vitro as -50% percent growth (PG), measured as concentration of compound required to inhibit disease oriented human tumor cell line panels; Value ranges from 5.75->100; assay type: functional; settings: read-out: LC50 (the source's name); procedure, shortened: as §1
[9] = TGI was measured in vitro as the ratio of the mean activity for all non-CNS tumor cell lines over the mean activity of the CNS tumor subpanel (eight cell lines); assay type: functional; procedure, shortened: as §2
Tumor Cell line [10] = assay: GI50 was given in vitro as +50% percent growth (PG), measured as concentration of compound required to inhibit disease oriented human tumor cell line panels; Value ranges from 1.55-16.6; assay type: functional; procedure, shortened: as §3
Tumor Cell line [11] = assay: LC50 was measured In vitro as the ratio of the mean activity for all non-CNS tumor cell lines over the mean activity of the CNS tumor subpanel (eight cell lines); assay type: functional, Homo sapiens; procedure, shortened: as §4
Tumor Cell line [12] = assay: LC50 was given In vitro as -50% percent growth (PG), measured as concentration of compound required to inhibit disease oriented human tumor cell line panels; Value ranges from 4.68-100; assay type: functional; settings: read-out: LC50 (the source's name); procedure, shortened: as §1
Tumor Cell line [13] = assay: TGI was given In vitro as 0% percent growth (PG), measured as concentration of compound required to inhibit disease oriented human tumor cell line panels; Value ranges from 3.47->100; assay type: functional
Tumor Cell line [14] = assay: GI50 was given In vitro as +50% percent growth (PG), measured as concentration of compound required to inhibit disease oriented human tumor cell line panels; Value ranges from 0.43->100; assay type: functional
Tumor Cell line [15] = assay: LC50 was given In vitro as -50% percent growth (PG), measured as concentration of compound required to inhibit disease oriented human tumor cell line panels; Value ranges from 7.94->100; assay type: functional; settings: read-out: LC50 (the source's name)
Tumor Cell line [16] = assay: LC50 was given In vitro as -50% percent growth (PG), measured as concentration of compound required to inhibit disease oriented human tumor cell line panels; Value ranges from 16.98->100; assay type: functional; settings: read-out: LC50 (the source's name); procedure, shortened: as §1
Tumor Cell line [17] = assay: TGI was given In vitro as 0% percent growth (PG), measured as concentration of compound required to inhibit disease oriented human tumor cell line panels; Value ranges from 3.24-37.15; assay type: functional; procedure, shortened: as §3
Tumor Cell line [18] = assay: GI50 was given In vitro as +50% percent growth (PG), measured as concentration of compound required to inhibit disease oriented human tumor cell line panels; Value ranges from 1.38-15.14; assay type: functional; procedure, shortened: as §3
Tumor Cell line [19] = assay: LC50 was given In vitro as -50% percent growth (PG), measured as concentration of compound required to inhibit disease oriented human tumor cell line panels; Value ranges from 8.13->76; assay type: functional; settings: read-out: LC50 (the source's name); procedure, shortened: as §1
Tumor Cell line [20] = assay: TGI was given In vitro as 0% percent growth (PG), measured as concentration of compound required to inhibit disease oriented human tumor cell line panels; Value ranges from 0.68->100; assay type: functional; procedure, shortened: as §3
Tumor Cell line [21] = assay: LC50 was given In vitro as -50% percent growth (PG), measured as concentration of compound required to inhibit disease oriented human tumor cell line panels; Value ranges from 3.02->100; assay type: functional; settings: read-out: LC50 (the source's name)
Tumor Cell line [22] = assay: GI50 was given In vitro as +50% percent growth (PG), measured as concentration of compound required to inhibit disease oriented human tumor cell line panels; Value ranges from 0.060->100; assay type: functional
Tumor Cell line [23] = assay: LC50 was given In vitro as -50% percent growth (PG), measured as concentration of compound required to inhibit disease oriented human tumor cell line panels; Value ranges from 67.61->100; assay type: functional; settings: read-out: LC50 (the source's name); procedure, shortened: as §1
Tumor Cell line [24] = assay: GI50 was given In vitro as +50% percent growth (PG), measured as concentration of compound required to inhibit disease oriented human tumor cell line panels; Value ranges from 0.23-29.5; assay type: functional; procedure, shortened: as §3
Tumor Cell line [25] = assay: LC50 was given In vitro as -50% percent growth (PG), measured as concentration of compound required to inhibit disease oriented human tumor cell line panels; Value ranges from 4.09->100; assay type: functional; settings: read-out: LC50 (the source's name); procedure, shortened: as §1
Tumor Cell line [26] = assay: GI50 was given In vitro as +50% percent growth (PG), measured as concentration of compound required to inhibit disease oriented human tumor cell line panels; Value ranges from 0.62-2.95; assay type: functional; procedure, shortened: as §3
Tumor Cell line [27] = assay: TGI was given In vitro as 0% percent growth (PG), measured as concentration of compound required to inhibit disease oriented human tumor cell line panels; Value ranges from 2-5.50; assay type: functional; procedure, shortened: as §3

CC(=O)[O-].Cc1c2cc[n+](C)cc2c(C)c2c1[nH]c1ccc(OCC(F)(F)F)cc12
CC50 (Tumor Cell line [1]): > 100 µM | TGI ratio (Tumor Cell line [2]): 13.7 | GI50 (Tumor Cell line [3]): 3.47 µM | GI50 ratio (Tumor Cell line [4]): 12.9

Cc1c2ccncc2c(C)c2c1[nH]c1ccc(Oc3ccccc3)cc12
GI50 ratio [5]: 0.82 | TGI (Tumor Cell line [6]): 6.03 µM | LC50 ratio [7]: 0.88 µM | CC50 (Tumor Cell line [8]): > 19.5 µM | TGI ratio [9]: 0.81 | GI50 (Tumor Cell line [10]): 2.63 µM

CCOc1ccc2[nH]c3c(C)c4ccncc4c(C)c3c2c1
LC50 ratio (Tumor Cell line [11]): 1.7 | TGI ratio (Tumor Cell line [2]): 1.32 | CC50 (Tumor Cell line [12]): > 8.32 µM | GI50 ratio (Tumor Cell line [4]): 0.89

CC(=O)[O-].Cc1c2cc[n+](C)cc2c(C)c2c1[nH]c1ccc(OC(C)C)cc12
TGI (Tumor Cell line [13]): > 23.4 µM | TGI ratio (Tumor Cell line [2]): 2.09 | GI50 (Tumor Cell line [14]): > 3.8 µM | CC50 (Tumor Cell line [15]): > 66.1 µM | GI50 ratio (Tumor Cell line [4]): 2.99

Cc1c2cc[n+](C)cc2c(C)c2c1[nH]c1ccc(Oc3ccccc3)cc12.[I-]
CC50 (Tumor Cell line [16]): > 93.3 µM | TGI ratio (Tumor Cell line [2]): 2.06 | GI50 ratio (Tumor Cell line [4]): 3.05

Cc1c2ccncc2c(C)c2c1[nH]c1ccc(O)c(OCC(F)(F)F)c12
TGI (Tumor Cell line [17]): 15.8 µM | GI50 (Tumor Cell line [18]): 5.89 µM | TGI ratio (Tumor Cell line [2]): 0.98 | CC50 (Tumor Cell line [19]): > 42.7 µM | GI50 ratio (Tumor Cell line [4]): 1.07

CCOc1ccc2[nH]c3c(C)c4cc[n+](C)cc4c(C)c3c2c1.[I-]
TGI (Tumor Cell line [20]): > 12 µM | CC50 (Tumor Cell line [21]): > 55 µM | TGI ratio (Tumor Cell line [2]): 9.54 | GI50 (Tumor Cell line [22]): > 1.17 µM | GI50 ratio (Tumor Cell line [4]): 7.9

CC(=O)[O-].Cc1c2cc[n+](C)cc2c(C)c2c1[nH]c1ccc(Oc3ccccc3)cc12
CC50 (Tumor Cell line [23]): > 97.7 µM | TGI ratio (Tumor Cell line [2]): 3.06 | GI50 (Tumor Cell line [24]): 1.82 µM | GI50 ratio (Tumor Cell line [4]): 3.48

Cc1c2ccncc2c(C)c2c1[nH]c1ccc(OCC(F)(F)F)cc12
CC50 (Tumor Cell line [25]): > 8.13 µM | LC50 ratio (Tumor Cell line [11]): 0.74 | TGI ratio (Tumor Cell line [2]): 0.73 | GI50 (Tumor Cell line [26]): 1.58 µM | GI50 ratio (Tumor Cell line [4]): 0.63 | TGI (Tumor Cell line [27]): 3.24 µM
